# Measured values as given in ChEMBL document CHEMBL1150415 (J Med Chem, 2008).
# Activity calls are given as the source filed them. The rule behind the calls is not given here.
# Key:
# [1] = Oral bioavailability in rat; format: ADME, organism-based; conditions: in vivo
# Blood [2] = test: Inhibition of PGF2alpha production in human whole blood at 0.039 uM; format: functional
# Procedure, shortened: (§1)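 Human whole blood stimulated with calcium ionophore A23187 at 30 µM. Several arachidonic acid metabolites (LTB4, PGE2, PGF2α, TXB2) and PAF production were quantified.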
# Rattus norvegicus [3] = test: Reduction in cartilage damage in Freund's adjuvant-induced arthritis Lewis rat model at 50 mg/kg, po for 11 days; format: functional, organism-based; design: dose 50 mg/kg
# Procedure, shortened: (§2)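 Arthritis was induced in Lewis rats by intradermal complete Freund's adjuvant at the base of the tail. Oral treatment began on day 8, when mean clinical joint scores were 12, and continued for 11 days. Tarsal joints were taken at necropsy and lesions were scored histologically in blinded fashion.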
# [4] = Plasma concentration in adjuvant-induced arthritis Lewis rat model at 25 mg/kg, po after 4 hrs; format: ADME, organism-based; design: dose 25 mg/kg, route oral
# MC9 [5] = test: Inhibition of LTB4 production in mouse MC9 cells; format: functional, cell-based
# [6] = tested on: Prostaglandin G/H synthase 2, cyclooxygenase-2; test: Inhibition of COX2 in microsomes at 100 uM
# Rattus norvegicus [7] = test: Inhibition of carrageenan-induced paw edema in Sprague-Dawley rat administered 2 hrs before carrageenan challenge at 25 mg/kg, po; format: functional
# [8] = Ratio of AUC in Sprague-Dawley rat at 25 mg/kg, po to IC50 for TXB2 production in Sprague-Dawley rat whole blood; format: functional
# [9] = target: T1, Cytosolic phospholipase A2 gamma (Homo sapiens) (UniProt Q9UP65); test: Inhibition of cytosolic phospholipase A2gamma at 0.5 uM
# T1 sequence (whole entry): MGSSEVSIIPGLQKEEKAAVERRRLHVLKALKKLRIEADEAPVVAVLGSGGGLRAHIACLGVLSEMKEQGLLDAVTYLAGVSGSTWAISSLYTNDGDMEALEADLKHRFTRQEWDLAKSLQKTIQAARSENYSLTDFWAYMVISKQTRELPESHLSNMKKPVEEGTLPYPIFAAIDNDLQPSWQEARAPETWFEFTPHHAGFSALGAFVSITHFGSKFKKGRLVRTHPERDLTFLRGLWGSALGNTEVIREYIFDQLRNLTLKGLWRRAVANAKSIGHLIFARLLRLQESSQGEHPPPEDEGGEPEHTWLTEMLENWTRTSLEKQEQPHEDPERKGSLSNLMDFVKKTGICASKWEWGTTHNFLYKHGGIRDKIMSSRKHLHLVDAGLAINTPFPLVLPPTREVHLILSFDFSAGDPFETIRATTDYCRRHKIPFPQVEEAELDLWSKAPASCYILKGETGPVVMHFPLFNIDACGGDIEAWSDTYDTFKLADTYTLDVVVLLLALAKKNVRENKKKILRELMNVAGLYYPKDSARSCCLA
# Procedure, shortened: (§3)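 Isolated enzyme activity on PAPC (1-palmitoyl-2-arachidonoyl-sn-glycero-3-phosphocholine) liposome substrate.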
# Rattus norvegicus [10] = test: Reduction in cartilage damage in Freund's adjuvant-induced arthritis Lewis rat model at 25 mg/kg, po for 11 days; format: functional, organism-based; design: dose 25 mg/kg; procedure, shortened: as §2
# Ovis aries [11] = test: Effect on late asthmatic response in Ascaris Suum antigen-induced reversible airway bronchoconstriction sheep model assessed as reduction in lung resistance at 10 mg/kg, po bid administered 2 hrs before antigen challenge measured 5 to 8 hrs after challenge; format: functional; design: scale not given: the % may be the effect or the level left
# [12] = target: T2, Cytosolic phospholipase A2 beta (Homo sapiens) (UniProt P0C869); test: Inhibition of cytosolic phospholipase A2beta at 0.5 uM; procedure, shortened: as §3
# T2 sequence (whole entry): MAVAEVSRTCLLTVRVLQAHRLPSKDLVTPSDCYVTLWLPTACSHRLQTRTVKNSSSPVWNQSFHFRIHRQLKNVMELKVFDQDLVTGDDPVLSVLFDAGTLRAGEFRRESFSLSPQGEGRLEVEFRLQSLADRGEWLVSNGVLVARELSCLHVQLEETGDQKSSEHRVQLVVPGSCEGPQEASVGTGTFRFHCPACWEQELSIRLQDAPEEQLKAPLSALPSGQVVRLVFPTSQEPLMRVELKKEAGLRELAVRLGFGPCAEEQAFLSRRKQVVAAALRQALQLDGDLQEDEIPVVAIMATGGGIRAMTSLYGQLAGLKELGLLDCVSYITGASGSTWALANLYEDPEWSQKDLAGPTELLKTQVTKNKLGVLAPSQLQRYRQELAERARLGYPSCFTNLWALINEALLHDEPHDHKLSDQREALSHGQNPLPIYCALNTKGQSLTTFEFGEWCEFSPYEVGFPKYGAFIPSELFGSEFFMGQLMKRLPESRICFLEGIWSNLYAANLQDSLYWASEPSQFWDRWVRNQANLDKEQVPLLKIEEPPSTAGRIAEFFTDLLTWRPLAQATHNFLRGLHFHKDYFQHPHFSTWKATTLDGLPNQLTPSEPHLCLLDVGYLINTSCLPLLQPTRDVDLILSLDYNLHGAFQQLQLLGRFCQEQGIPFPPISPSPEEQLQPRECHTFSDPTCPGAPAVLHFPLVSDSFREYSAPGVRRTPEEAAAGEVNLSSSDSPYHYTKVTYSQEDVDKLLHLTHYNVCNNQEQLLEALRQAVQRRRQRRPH
# MC9 [13] = test: Inhibition of PGF2alpha production in mouse MC9 cells; format: functional, cell-based
# Rattus norvegicus [14] = test: Reduction in cartilage damage in Freund's adjuvant-induced arthritis Lewis rat model at 5 mg/kg, po for 11 days; format: functional, organism-based; design: dose 5 mg/kg; procedure, shortened: as §2
# [15] = Plasma clearance in Sprague-Dawley rat at 2 mg/kg, iv; format: ADME, organism-based; design: dose 2 mg/kg, route intravenous
# [16] = Plasma concentration in collagen-induced arthritis mouse model at 100 mg/kg, po twice daily after 3 hrs; format: ADME, organism-based; design: dose 100 mg/kg, route oral
# [17] = Inhibition of cytosolic phospholipase A2alpha
# [18] = tested on: Prostaglandin G/H synthase 1, cyclooxygenase-1; test: Inhibition of COX1 in microsomes at 100 uM
# Blood [19] = test: Inhibition of LTB4 production in human whole blood at 0.039 uM; format: functional; procedure, shortened: as §1
# Rattus norvegicus [20] = test: Reduction in synovitis damage in Freund's adjuvant-induced arthritis Lewis rat model at 25 mg/kg, po for 11 days; format: functional, organism-based; design: dose 25 mg/kg; procedure, shortened: as §2
# Rattus norvegicus [21] = test: Inhibition of PGE2 production in carrageenan-stimulated rat air pouch model at 5 mg/kg, po after 6 hrs; format: functional
# Procedure, shortened: (§4)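 Carrageenan was injected into a preformed air pouch 2 h after oral drug. Pouch contents were removed 6 h later and PGE2 was quantified.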
# Blood [22] = test: Inhibition of PGE2 production in human whole blood at 0.039 uM; format: functional; procedure, shortened: as §1
# [23] = Inhibition of cytosolic phospholipase A2alpha at 0.020 uM; procedure, shortened: as §3
# [24] = Plasma concentration in adjuvant-induced arthritis Lewis rat model at 25 mg/kg, po after 16 hrs; format: ADME, organism-based; design: dose 25 mg/kg, route oral
# Mus musculus = test: Plasma concentration in collagen-induced arthritis mouse model at 100 mg/kg, po twice daily after 12 to 14 hrs; format: ADME, organism-based; design: dose 100 mg/kg, route oral; conditions: in vivo
# Rattus norvegicus [25] = test: Reduction in synovitis damage in Freund's adjuvant-induced arthritis Lewis rat model at 5 mg/kg, po for 11 days; format: functional, organism-based; design: dose 5 mg/kg; procedure, shortened: as §2
# Blood [26] = test: Inhibition of TXB2 production in human whole blood at 0.039 uM; format: functional; procedure, shortened: as §1
# [27] = Plasma concentration in adjuvant-induced arthritis Lewis rat model at 5 mg/kg, po after 4 hrs; format: ADME, organism-based; design: dose 5 mg/kg, route oral
# Rattus norvegicus [28] = test: Inhibition of carrageenan-induced paw edema in po dosed Sprague-Dawley rat administered 2 hrs before carrageenan challenge; format: functional
# Ovis aries [29] = test: Inhibition of acute hyperresponsiveness in Ascaris Suum antigen-induced reversible airway bronchoconstriction sheep model assessed as reduction in lung resistance at 10 mg/kg, po bid administered and measured after 16 hrs
# [30] = Plasma concentration in adjuvant-induced arthritis Lewis rat model at 50 mg/kg, po after 4 hrs; format: ADME, organism-based; design: dose 50 mg/kg, route oral
# [31] = Plasma concentration in adjuvant-induced arthritis Lewis rat model at 5 mg/kg, po after 16 hrs; format: ADME, organism-based; design: dose 5 mg/kg, route oral
# Blood [32] = test: Inhibition of PAF production in human whole blood at 0.039 uM; format: functional; procedure, shortened: as §1
# [33] = Plasma concentration in adjuvant-induced arthritis Lewis rat model at 50 mg/kg, po after 16 hrs; format: ADME, organism-based; design: dose 50 mg/kg, route oral
# MC9 [34] = test: Inhibition of PGF2apha production in arachidonic acid-stimulated mouse MC9 cells; format: functional, cell-based
# [35] = Inhibition of cytosolic phospholipase A2alpha by GLU micelle assay
# Procedure, shortened: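 Micellar assay with 7-hydroxycoumarinyl-γ-linolenate (GLU) substrate, presenting inhibitor and substrate to the enzyme in high-lipid micelles. Each run gives the mean of duplicate assays, and values come from at least two runs.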
# [36] = Inhibition of secreted phospholipase A2 at 0.5 uM
# Procedure, shortened: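 Type II secreted PLA2 activity measured with PAPE (1-palmitoyl-2-arachidonoyl-sn-glycero-3-phosphoethanolamine) liposomes as substrate.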
# Rattus norvegicus [37] = test: Inhibition of PGE2 production in carrageenan-stimulated orally dosed rat air pouch model after 6 hrs; format: functional; conditions: po; procedure, shortened: as §4
# Rattus norvegicus [38] = test: Reduction in synovitis damage in Freund's adjuvant-induced arthritis Lewis rat model at 50 mg/kg, po for 11 days; format: functional, organism-based; design: dose 50 mg/kg; procedure, shortened: as §2
compound,measurement,setting,value
Cc1cccc(C)c1CS(=O)(=O)NCCc1c(CCCc2ccc(C(=O)O)cc2)c2cc(Cl)ccc2n1C(c1ccccc1)c1ccccc1,bioavailability,[1],4%
same,inhibition at 0.039 µM,Blood [2],72%
same,Activity,Rattus norvegicus [3],Active
same,concentration at 4 h,[4],698 ng/mL
same,IC50,MC9 [5],12 nM
same,Activity,[6],inactive
same,inhibition in vivo at 25 mg/kg,Rattus norvegicus [7],34%
same,Ratio,[8],160 h
same,Activity,[9],inactive
same,Activity,Rattus norvegicus [10],Active
same,Activity,Ovis aries [11],85%
same,Activity,[12],inactive
same,IC50,MC9 [13],6 nM
same,Activity,Rattus norvegicus [14],Active
same,clearance,[15],3 mL/min/kg
same,concentration at 3 h,[16],923 ng/mL
same,IC50,[17],< 10 nM
same,Activity,[18],inactive
same,inhibition at 0.039 µM,Blood [19],78%
same,Activity,Rattus norvegicus [20],Active
same,inhibition in vivo at 5 mg/kg,Rattus norvegicus [21],> 50%
same,inhibition at 0.039 µM,Blood [22],79%
same,inhibition,[23],> 90%
same,concentration at 16 h,[24],73 ng/mL
same,Cp,Mus musculus,118 ng/mL
same,Activity,Rattus norvegicus [25],Active
same,inhibition at 0.039 µM,Blood [26],72%
same,concentration at 4 h,[27],69 ng/mL
same,ED50,Rattus norvegicus [28],8 mg/kg
same,Activity,Ovis aries [29],Active
same,concentration at 4 h,[30],1140 ng/mL
same,concentration at 16 h,[31],26 ng/mL
same,inhibition at 0.039 µM,Blood [32],57%
same,concentration at 16 h,[33],110 ng/mL
same,IC50,MC9 [34],> 1000 nM
same,IC50,[35],10 nM
same,Activity,[36],inactive
same,ED50,Rattus norvegicus [37],3.5 mg/kg
same,Activity,Rattus norvegicus [38],Active
